Results reported in ChEMBL document CHEMBL4043205, “Picomolar inhibition of β-galactosidase (bovine liver) attributed to loop closure” (Bioorg Med Chem, 2017).
Active and inactive are the calls of the source. No cut-off for these calls is given here.

Assays:
[1] = molecular target: T1, Beta-galactosidase (Bos taurus) (UniProt Q58D55); assay: Competitive inhibition of bovine liver beta-galactosidase using 4-nitrophenyl-beta-D-galactopyranoside substrate measured over 240 mins at 10 mins intervals by UV/Vis spectroscopy based Lineweaver-Burk plot
T1 sequence (whole entry): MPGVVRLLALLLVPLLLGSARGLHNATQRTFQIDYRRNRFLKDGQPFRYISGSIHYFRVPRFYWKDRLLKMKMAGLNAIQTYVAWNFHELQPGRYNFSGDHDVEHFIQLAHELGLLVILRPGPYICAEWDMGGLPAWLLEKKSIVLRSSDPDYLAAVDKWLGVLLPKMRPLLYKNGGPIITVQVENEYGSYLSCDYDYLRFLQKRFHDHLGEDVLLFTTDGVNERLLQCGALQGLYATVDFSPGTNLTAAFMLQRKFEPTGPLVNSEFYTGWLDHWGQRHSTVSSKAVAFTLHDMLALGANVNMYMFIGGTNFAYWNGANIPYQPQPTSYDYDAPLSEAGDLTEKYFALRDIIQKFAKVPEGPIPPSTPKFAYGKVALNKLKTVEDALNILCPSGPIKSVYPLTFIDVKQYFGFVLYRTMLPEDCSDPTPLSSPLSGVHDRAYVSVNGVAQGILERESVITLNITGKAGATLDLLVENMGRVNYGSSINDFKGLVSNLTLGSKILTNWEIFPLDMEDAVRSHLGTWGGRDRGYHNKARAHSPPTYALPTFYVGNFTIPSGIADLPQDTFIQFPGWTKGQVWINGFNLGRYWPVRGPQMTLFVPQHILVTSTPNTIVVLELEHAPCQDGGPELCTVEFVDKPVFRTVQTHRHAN

[2] = Inhibition of Aspergillus oryzae beta-galactosidase using 2-chloro-4-nitrophenyl b-dgalactopyranoside substrate
[3] = molecular target: T2, Beta-galactosidase (Bos taurus, UniProt Q58D55); assay: Inhibition of bovine liver beta-galactosidase using 4-nitrophenyl-beta-D-galactopyranoside substrate measured over 240 mins at 10 mins intervals by UV/Vis spectroscopy
T2 sequence (Q58D55 whole entry): T1 sequence (whole entry)
In short: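 Bovine liver enzyme in 5 mM HEPES pH 7.50; 4-nitrophenyl-β-D-galactopyranoside mixed with 11 inhibitor dilutions (stocks 0.005–200 μM), equilibrated 30 °C 30 min, then enzyme added. Absorbance at 405 nm followed 240 min; final reads converted to percent inhibition against buffer control, plotted versus log inhibitor concentration; duplicates.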

[4] = molecular target: T2, Beta-galactosidase; assay: Inhibition of bovine liver beta-galactosidase pre-incubated for 30 mins with 4-nitrophenyl-beta-D-galactopyranoside substrate before enzyme addition measured over 45 mins at 27 secs intervals by UV/Vis based spectroscopy
In short: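 Bovine liver enzyme (stock aliquot thawed, diluted in 5 mM HEPES, kept on ice). Varied 4-nitrophenyl-β-D-galactopyranoside with fixed inhibitor, pH 7.50 HEPES, equilibrated 30 °C 30 min before enzyme; 405 nm read for 45 min. Initial rates via ε 13,300 M−1 cm−1, fitted Michaelis-Menten at ≥2 inhibitor levels; competitive Ki from K′m = Km(1+[I]/Ki); duplicates, Lineweaver-Burk check.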

[5] = Inhibition of Aspergillus oryzae beta-galactosidase using 2-chloro-4-nitrophenyl b-dgalactopyranoside substrate relative to control
[6] = tested on: Aspergillus oryzae; assay: Inhibition of Aspergillus oryzae beta-galactosidase using 2-chloro-4-nitrophenyl b-dgalactopyranoside substrate by Lineweaver-Burk plot
[7] = tested on: Aspergillus oryzae; assay: Inhibition of Aspergillus oryzae beta-galactosidase using 2-chloro-4-nitrophenyl b-dgalactopyranoside substrate by Eddie-Hofstee plot
[8] = molecular target: T1, Beta-galactosidase (Bos taurus); assay: Competitive inhibition of bovine liver beta-galactosidase using 4-nitrophenyl-beta-D-galactopyranoside substrate measured over 240 mins at 10 mins intervals by UV/Vis spectroscopy based Eddie-Hofstee plot

| SMILES | Inhibition mode (qualitative, Lineweaver-Burk) [1] | Ki [2] | IC50 [3] | Ki [4] | IC50 [5] | inhibition activity [6] | inhibition activity (qualitative) [7] | competitive inhibition (qualitative call) [8] |
| --- | --- | --- | --- | --- | --- | --- | --- | --- |
| OC[C@H]1N/C(=N\Cc2ccccc2F)[C@H](O)[C@@H](O)[C@H]1O | Active | 16.1 nM | 43.1 nM | 0.23 nM | 117 nM | Active | Active | Active |
| CC(C)(C)c1ccc(C/N=C2\N[C@H](CO)[C@H](O)[C@H](O)[C@H]2O)cc1 | Active | 20.6 nM | 412 nM | 0.11 nM | 122 nM | Active | Active | Active |
| Cc1cccc(C/N=C2\N[C@H](CO)[C@H](O)[C@H](O)[C@H]2O)c1 | Active | 29.4 nM | 16.2 nM | 0.11 nM | 131 nM | Active | Active | Active |
| OC[C@H]1N/C(=N\Cc2ccc(C(F)(F)F)cc2)[C@H](O)[C@@H](O)[C@H]1O | Active | 15.7 nM | 15.2 nM | 0.16 nM | 122 nM | Active | Active | Active |
| CO[C@@H]1[C@H](O)[C@@H](O)C(NCc2ccc(C)cc2)=N[C@@H]1CO | Active | 1400 nM | 9200 nM | 840 nM | 40700 nM | Active | Active | Active |
| Cc1ccc(CNC2=N[C@H](CO)[C@H](O)[C@H](O)C2)cc1 | Active | 2400 nM | 850 nM | 0.6 nM | 33300 nM | Active | Active | Active |
| OC[C@H]1N/C(=N\Cc2cccc(F)c2)[C@H](O)[C@@H](O)[C@H]1O | Active | 20.3 nM | 9.4 nM | 0.13 nM | 115 nM | Active | Active | Active |
| Cc1ccccc1C/N=C1\N[C@H](CO)[C@H](O)[C@H](O)[C@H]1O | Active | 23.6 nM | 118 nM | 0.2 nM | 623 nM | Active | Active | Active |
| OC[C@H]1N/C(=N\C2CCCCC2)[C@H](O)[C@@H](O)[C@H]1O | Active | 602 nM | > 1000 nM | 2.34 nM | 4870 nM | Active | Active | Active |
| CCCCCCCCCCCNC1=N[C@H](CO)[C@H](O)[C@H](O)[C@H]1O | Active | 48.4 nM | 42.7 nM | 0.24 nM | 33.5 nM | Active | Active | Active |
| CCC/N=C1\N[C@H](CO)[C@H](O)[C@H](O)[C@H]1O | Active | 149 nM | 1030 nM | 0.32 nM | 226 nM | Active | Active | Active |
| CCCCCCC/N=C1\N[C@H](CO)[C@H](O)[C@H](O)[C@H]1O | Active | 10.8 nM | 24.1 nM | 0.11 nM | 107 nM | Active | Active | Active |
| O=C1N[C@H](CO)[C@H](O)[C@H](O)[C@H]1O | Active | 615 nM | 8700 nM | 2700 nM | > 50000 nM | Active | Active | Active |
| OC[C@H]1N/C(=N\CC2CCCCC2)[C@H](O)[C@@H](O)[C@H]1O | Active | 11.3 nM | 11.6 nM | 0.08 nM | 22 nM | Active | Active | Active |
| OC[C@H]1N/C(=N\C2CC2)[C@H](O)[C@@H](O)[C@H]1O | Active | 31.9 nM | > 1000 nM | 0.32 nM | 369 nM | Active | Active | Active |
| OC[C@H]1N/C(=N\Cc2ccc(F)cc2)[C@H](O)[C@@H](O)[C@H]1O | Active | 10.1 nM | 9.1 nM | 0.19 nM | 331 nM | Active | Active | Active |
| CCCCC(CC)CNC1=N[C@H](CO)[C@H](O)[C@H](O)[C@H]1O (some centres undefined) | Active | 7.8 nM | 21.6 nM | 0.18 nM | 36 nM | Active | Active | Active |
| COc1ccc(C/N=C2\N[C@H](CO)[C@H](O)[C@H](O)[C@H]2O)cc1 | Active | 17.1 nM | 26.2 nM | 0.12 nM | 150 nM | Active | Active | Active |
